The source made the active and inactive calls. No cut-off for these calls is given here.
Legend:
[1] = system: Rattus norvegicus; assay: Compound was tested for subcutaneous dose giving half-maximal decrease of Dopa formation in the rat brain (striatum); assay type: functional; conditions: sc
[2] = system: Rattus norvegicus; assay: Compound was tested for subcutaneous dose giving half-maximal decrease of 5-HTP formation in the rat brain (limbic); Inactive; assay type: functional, organism-based
Outline: (§1)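 Male Sprague-Dawley rats (200–350 g) were reserpinized. Reserpine was dissolved in glacial acetic acid and made up with 5.5% glucose. Test drug was given sc in saline, at neutral pH, 5 or 10 mL/kg. Brain-part 5-HTP formation was measured spectrofluorometrically. ED50 (half-maximal decrease) came from 4–6 dose levels, n = 3-5.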

[3] = system: Rattus norvegicus; assay: Compound was tested for subcutaneous dose giving half-maximal decrease of Dopa formation in the rat brain (limbic); assay type: functional; conditions: sc
[4] = system: Rattus norvegicus; assay: Compound was tested for subcutaneous dose giving half-maximal decrease of 5-HTP formation in the rat brain (striatum); Inactive; assay type: functional, organism-based; outline: as §1
[5] = system: Rattus norvegicus; assay: Compound was tested for subcutaneous dose giving half-maximal decrease of 5-HTP formation in the rat brain hemispheres (cortex); Inactive; assay type: functional, organism-based; outline: as §1
[6] = target: T1, Dopamine receptor (Rattus norvegicus) (UniProt P25115+P19020+P30729+P18901+P61169); assay: Subcutaneous dose giving half-maximal decrease of Dopa formation in the rat brain (limbic); assay type: functional, tissue-based
[7] = target: T2, Serotonin (5-HT) receptor (Rattus norvegicus) (UniProt P35563+P35365+P32305+P31388+Q9JJ16+P28564+P30994+Q62758+P08909+P14842+P30940+P35364+P19327+P28565); assay: Subcutaneous dose giving half-maximal decrease of 5-HTP formation in the rat brain (striatum); assay type: functional, tissue-based; outline: as §1
[8] = target: T1, Dopamine receptor (Rattus norvegicus); assay: Subcutaneous dose giving half-maximal decrease of Dopa formation in the rat brain (striatum); assay type: functional, tissue-based
[9] = target: T2, Serotonin (5-HT) receptor (Rattus norvegicus); assay: Subcutaneous dose giving half-maximal decrease of 5-HTP formation in the rat brain hemispheres (cortex); assay type: functional, tissue-based; outline: as §1
[10] = target: T2, Serotonin (5-HT) receptor (Rattus norvegicus); assay: Subcutaneous dose giving half-maximal decrease of 5-HTP formation in the rat brain (limbic); assay type: functional, tissue-based; outline: as §1

SMILES	ED50 [1]	ED50 [2]	ED50 [3]	ED50 [4]	ED50 [5]	ED50 [6]	ED50 [7]	ED50 [8]	ED50 [9]	ED50 [10]
CCCN(CCC)C1CCc2c(O)ccc(O)c2C1 (stereo not given)	5.4 µmol/kg	inactive	5.2 µmol/kg	inactive	inactive					
CN(C)C1CCc2cccc(O)c2C1 (stereo not given)						inactive	0.43 µmol/kg	inactive	0.36 µmol/kg	0.38 µmol/kg
Oc1cccc2c1CC(N1CCCCC1)CC2 (stereo not given)						inactive	1.1 µmol/kg	inactive	1.4 µmol/kg	1.6 µmol/kg
CCCCCCCCNC1CCc2cccc(O)c2C1 (stereo not given)		inactive		inactive	inactive	inactive		inactive		
CCNC1CCc2cccc(O)c2C1 (stereo not given)						inactive	0.2 µmol/kg	inactive	0.22 µmol/kg	0.27 µmol/kg
CCCN(CCC)C1CCc2cccc(O)c2C1 (racemic)						inactive	0.052 µmol/kg	inactive	0.063 µmol/kg	0.052 µmol/kg
CNC1CCc2cccc(O)c2C1 (stereo not given)						inactive	1.6 µmol/kg	inactive	1.8 µmol/kg	1.5 µmol/kg
CC(C)NC1CCc2cccc(O)c2C1 (stereo not given)						inactive	2.9 µmol/kg	inactive	4.1 µmol/kg	2.6 µmol/kg
CCCN(CCC)[C@@H]1CCc2cccc(O)c2C1						inactive	0.047 µmol/kg	inactive	0.05 µmol/kg	0.036 µmol/kg
CCCN(Cc1ccccc1)C1CCc2cccc(O)c2C1 (stereo not given)						inactive	2.9 µmol/kg	inactive	2.3 µmol/kg	2.7 µmol/kg
CCCN(CCC)[C@H]1CCc2cccc(O)c2C1						inactive	0.065 µmol/kg	inactive	0.077 µmol/kg	0.061 µmol/kg
CCCCN(CCCC)C1CCc2cccc(O)c2C1 (stereo not given)						inactive	6.6 µmol/kg	inactive	5.7 µmol/kg	5 µmol/kg
CCN(CC)C1CCc2cccc(O)c2C1 (stereo not given)						inactive	0.068 µmol/kg	inactive	0.07 µmol/kg	0.054 µmol/kg
CCCCN(CCC)C1CCc2cccc(O)c2C1 (stereo not given)						inactive	0.26 µmol/kg	inactive	0.34 µmol/kg	0.27 µmol/kg
CCCN(CCC)C1CCc2c(OC)ccc(OC)c2C1 (stereo not given)	1.24 µmol/kg	inactive	0.905 µmol/kg	inactive	inactive					
CCCCNC1CCc2cccc(O)c2C1 (stereo not given)						inactive	4.5 µmol/kg	inactive	6.3 µmol/kg	4.3 µmol/kg
CCCN(CCC)C1CCc2cccc(OC)c2C1 (stereo not given)						inactive	0.29 µmol/kg	inactive	0.23 µmol/kg	0.34 µmol/kg
CCCN(CC)C1CCc2cccc(O)c2C1 (stereo not given)						inactive	0.059 µmol/kg	inactive	0.066 µmol/kg	0.057 µmol/kg
CCCNC1CCc2cccc(O)c2C1 (stereo not given)						inactive	0.15 µmol/kg	inactive	0.18 µmol/kg	0.14 µmol/kg
CCN(CC)C(=O)[C@@H]1C=C2c3cccc4[nH]cc(c34)C[C@H]2N(C)C1 [LYSERGIDE]	0.395 µmol/kg		0.39 µmol/kg				0.035 µmol/kg		0.036 µmol/kg	0.036 µmol/kg

Source: ChEMBL document CHEMBL1122750, “8-Hydroxy-2-(alkylamino)tetralins and related compounds as central 5-hydroxytryptamine receptor agonists” (1984)
